Key:
Assay type in all cases: ADME
[1] = target: Cytochrome P450 3A5 (Homo sapiens, UniProt P20815); experiment: Drug level of the compound assessed as recombinant CYP3A5 (unknown origin)-mediated metabolite formation treated with budesonide by MS/MS analysis; conditions: recombinant enzyme
Summary of the method: (§1)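 Metabolite profiling used 50 pmol recombinant P450 (with reductase and cytochrome b5) and 100 μM substrate in 30 mM potassium phosphate (pH 7.4). Reactions were started with 1.3 mM NADPH at 37°C, with no-NADPH negative controls. They were stopped with cold acetonitrile, deproteinized by centrifugation, and metabolites were extracted on C-18 cartridges for MS analysis.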

[2] = target: Cytochrome P450 3A7 (Homo sapiens, UniProt P24462); experiment: Drug level of the compound assessed as recombinant CYP3A7 (unknown origin)-mediated metabolite formation treated with budesonide by MS/MS analysis; conditions: recombinant enzyme; summary of the method: as §1
Chain of Cytochrome P450 3A7 (P24462 whole entry): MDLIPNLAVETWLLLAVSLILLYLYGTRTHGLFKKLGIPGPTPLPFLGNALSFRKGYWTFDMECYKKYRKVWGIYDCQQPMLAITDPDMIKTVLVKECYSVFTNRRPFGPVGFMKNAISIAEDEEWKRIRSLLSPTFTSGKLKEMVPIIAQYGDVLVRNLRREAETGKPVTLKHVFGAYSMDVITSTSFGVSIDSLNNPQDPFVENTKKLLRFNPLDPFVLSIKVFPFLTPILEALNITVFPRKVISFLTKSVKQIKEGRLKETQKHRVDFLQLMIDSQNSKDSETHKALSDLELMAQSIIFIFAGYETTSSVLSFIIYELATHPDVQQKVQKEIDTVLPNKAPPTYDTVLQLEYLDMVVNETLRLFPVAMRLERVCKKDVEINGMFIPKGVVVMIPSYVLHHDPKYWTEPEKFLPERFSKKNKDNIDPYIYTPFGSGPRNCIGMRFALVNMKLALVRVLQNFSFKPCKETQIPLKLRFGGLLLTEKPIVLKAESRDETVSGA

[3] = target: T1, Cytochrome P450 3A4 (Homo sapiens, UniProt P08684); experiment: Drug level of the compound assessed as recombinant CYP3A4 (unknown origin)-mediated metabolite formation treated with budesonide by MS/MS analysis; conditions: recombinant enzyme; summary of the method: as §1
T1 sequence (P08684 whole entry): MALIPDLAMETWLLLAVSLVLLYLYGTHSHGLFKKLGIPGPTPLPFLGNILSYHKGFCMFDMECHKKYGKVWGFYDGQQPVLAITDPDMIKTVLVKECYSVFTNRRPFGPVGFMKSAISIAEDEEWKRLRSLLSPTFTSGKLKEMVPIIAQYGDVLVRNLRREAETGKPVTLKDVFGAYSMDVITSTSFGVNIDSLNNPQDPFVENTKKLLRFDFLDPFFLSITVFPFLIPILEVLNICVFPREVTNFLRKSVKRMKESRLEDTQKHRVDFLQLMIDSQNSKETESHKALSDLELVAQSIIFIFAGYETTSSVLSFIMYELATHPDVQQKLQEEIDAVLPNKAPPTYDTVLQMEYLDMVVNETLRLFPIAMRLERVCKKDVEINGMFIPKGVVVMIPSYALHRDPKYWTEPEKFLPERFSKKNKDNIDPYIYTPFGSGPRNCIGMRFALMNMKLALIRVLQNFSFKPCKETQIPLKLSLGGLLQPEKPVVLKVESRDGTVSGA

[4] = target: T1, Cytochrome P450 3A4; experiment: Drug metabolism assessed as recombinant CYP3A4 (unknown origin)-mediated 6beta-hydroxy, 21-carboxy triamcinolone acetonide metabolite retention time by MS/MS analysis; conditions: recombinant enzyme; summary of the method: as §1
[5] = target: T1, Cytochrome P450 3A4; experiment: Drug level of the compound assessed as recombinant CYP3A4 (unknown origin)-mediated metabolite formation treated with triamcinolone acetonide by MS/MS analysis; conditions: recombinant enzyme; summary of the method: as §1
[6] = target: T1, Cytochrome P450 3A4; experiment: Drug metabolism assessed as recombinant CYP3A4 (unknown origin)-mediated delta6-flunisolide metabolite retention time by MS/MS analysis; conditions: recombinant enzyme; summary of the method: as §1
[7] = target: T1, Cytochrome P450 3A4; experiment: Drug level of the compound assessed as recombinant CYP3A4 (unknown origin)-mediated metabolite formation treated with flunisolide by MS/MS analysis; conditions: recombinant enzyme; summary of the method: as §1
[8] = target: T1, Cytochrome P450 3A4; experiment: Drug metabolism assessed as recombinant CYP3A4 (unknown origin)-mediated 21-carboxy flunisolide metabolite retention time by MS/MS analysis; conditions: recombinant enzyme; summary of the method: as §1
[9] = target: T1, Cytochrome P450 3A4; experiment: Drug metabolism assessed as recombinant CYP3A4 (unknown origin)-mediated 21-carboxy triamcinolone acetonide metabolite retention time by MS/MS analysis; conditions: recombinant enzyme; summary of the method: as §1
[10] = target: T1, Cytochrome P450 3A4; experiment: Drug metabolism assessed as recombinant CYP3A4 (unknown origin)-mediated 21-nortriamcincolone acetonide metabolite retention time by MS/MS analysis; conditions: recombinant enzyme; summary of the method: as §1
[11] = target: T1, Cytochrome P450 3A4; experiment: Drug metabolism assessed as recombinant CYP3A4 (unknown origin)-mediated delta6-triamcinolone acetonide metabolite retention time by MS/MS analysis; conditions: recombinant enzyme; summary of the method: as §1
[12] = target: T1, Cytochrome P450 3A4; experiment: Drug metabolism assessed as recombinant CYP3A4 (unknown origin)-mediated 17beta-carboxy fluticasone propionate metabolite retention time by MS/MS analysis; conditions: recombinant enzyme; summary of the method: as §1
[13] = target: T1, Cytochrome P450 3A4; experiment: Drug level of the compound assessed as recombinant CYP3A4 (unknown origin)-mediated metabolite formation treated with fluticasone propionate by MS/MS analysis; conditions: recombinant enzyme; summary of the method: as §1
[14] = target: T1, Cytochrome P450 3A4; experiment: Drug metabolism assessed as recombinant CYP3A4 (unknown origin)-mediated 6beta-hydroxy triamcinolone acetonide metabolite retention time by MS/MS analysis; conditions: recombinant enzyme; summary of the method: as §1
[15] = target: T1, Cytochrome P450 3A4; experiment: Drug metabolism assessed as recombinant CYP3A4 (unknown origin)-mediated 16alpha-hydroxy prednisolone metabolite formation by MS/MS analysis; conditions: recombinant enzyme
[16] = target: CYP3A4 (Homo sapiens, UniProt P08684); experiment: Activity at recombinant CYP3A4 (unknown origin) assessed as half life at 1 uM by LC-MS analysis
Chain of CYP3A4 (P08684 whole entry): as above
Summary of the method: (§2)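 Recombinant P450 co-expressing P450 reductase and cytochrome b5, 10 pmol, with 1 μM substrate in 30 mM potassium phosphate (pH 7.4). Started with 1.3 mM NADPH at 37°C; no-NADPH negative controls. Samples at 0–20 min were quenched in cold acetonitrile with prednisolone internal standard and run by LC/MS, in triplicate. Parent/IS ratio vs time fitted to one-phase exponential decay; t1/2 = 0.69/kobs.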

[17] = target: CYP3A5 (Homo sapiens, UniProt P20815); experiment: Activity at recombinant CYP3A5 (unknown origin) assessed as half life at 1 uM by LC-MS analysis; summary of the method: as §2
Chain of CYP3A5 (P20815 whole entry): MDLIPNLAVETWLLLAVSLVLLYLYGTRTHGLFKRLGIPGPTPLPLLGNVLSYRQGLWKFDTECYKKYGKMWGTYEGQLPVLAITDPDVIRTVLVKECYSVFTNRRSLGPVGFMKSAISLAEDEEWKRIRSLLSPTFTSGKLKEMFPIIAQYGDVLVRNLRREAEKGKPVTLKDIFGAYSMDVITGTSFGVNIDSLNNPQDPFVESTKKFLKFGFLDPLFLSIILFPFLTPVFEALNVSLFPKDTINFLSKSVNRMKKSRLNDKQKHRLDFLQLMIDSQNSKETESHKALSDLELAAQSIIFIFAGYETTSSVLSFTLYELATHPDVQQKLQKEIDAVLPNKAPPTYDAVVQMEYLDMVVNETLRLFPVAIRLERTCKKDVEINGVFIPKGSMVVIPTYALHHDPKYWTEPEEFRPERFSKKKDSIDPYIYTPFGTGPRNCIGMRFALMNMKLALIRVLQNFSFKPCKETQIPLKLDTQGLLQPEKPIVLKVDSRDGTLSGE

[18] = target: CYP3A7 (Homo sapiens, UniProt P24462); experiment: Activity at recombinant CYP3A7 (unknown origin) assessed as half life at 1 uM by LC-MS analysis; summary of the method: as §2
Chain of CYP3A7 (P24462 whole entry): as the sequence (P24462 whole entry) above

[19] = target: T1, Cytochrome P450 3A4; experiment: Drug metabolism assessed as recombinant CYP3A4 (unknown origin)-mediated delta6-budesonide metabolite formation by MS/MS analysis; conditions: recombinant enzyme; summary of the method: as §1
[20] = target: T1, Cytochrome P450 3A4; experiment: Drug metabolism assessed as recombinant CYP3A4 (unknown origin)-mediated 16alpha-hydroxy prednisolone metabolite formation by MS/MS analysis in presence of esterase inhibitor; conditions: recombinant enzyme
[21] = target: T1, Cytochrome P450 3A4; experiment: Drug metabolism assessed as recombinant CYP3A4 (unknown origin)-mediated 6beta-hydroxy budesonide metabolite formation by MS/MS analysis; conditions: recombinant enzyme; summary of the method: as §1
[22] = target: T1, Cytochrome P450 3A4; experiment: Drug metabolism assessed as recombinant CYP3A4 (unknown origin)-mediated 23-hydroxy budesonide metabolite formation by MS/MS analysis; conditions: recombinant enzyme; summary of the method: as §1
[23] = target: T1, Cytochrome P450 3A4; experiment: Drug metabolism assessed as recombinant CYP3A4 (unknown origin)-mediated keto-flunisolide metabolite retention time by MS/MS analysis; conditions: recombinant enzyme; summary of the method: as §1

Chain of Cytochrome P450 3A5 (P20815 whole entry): as the sequence (P20815 whole entry) above

With `CCC(O)C1O[C@@H]2C[C@H]3[C@@H]4CCC5=CC(=O)C=C[C@]5(C)[C@H]4[C@@H](O)C[C@]3(C)[C@]2(C(=O)CO)O1` (stereo not given in full) the Drug metabolism [1] was “metabolite_detected”, the Drug metabolism [2] was “metabolite_detected” and the Drug metabolism [3] was “metabolite_detected”.
With `CC1(C)O[C@@H]2C[C@H]3[C@@H]4C[C@@H](O)C5=CC(=O)C=C[C@]5(C)[C@@]4(F)[C@@H](O)C[C@]3(C)[C@]2(C(=O)C(=O)O)O1` the Retention_time [4] was 16.4 min and the Drug metabolism [5] was “metabolite_detected”.
`CC1(C)O[C@@H]2C[C@H]3[C@@H]4C=C(F)C5=CC(=O)C=C[C@]5(C)[C@H]4[C@@H](O)C[C@]3(C)[C@]2(C(=O)CO)O1` was tested, and the Retention_time [6] was 20.6 min and the Drug metabolism [7] was “metabolite_detected”.
In the case of `CC1(C)O[C@@H]2C[C@H]3[C@@H]4CC(=O)C5=CC(=O)C=C[C@]5(C)[C@H]4[C@@H](O)C[C@]3(C)[C@]2(C(=O)CO)O1`, the Drug metabolism [7] is reported as “metabolite_detected”.
With `CC1(C)O[C@@H]2C[C@H]3[C@@H]4C[C@H](F)C5=CC(=O)C=C[C@]5(C)[C@H]4[C@@H](O)C[C@]3(C)[C@]2(C(=O)C(=O)O)O1` the Retention_time [8] was 23.1 min and the Drug metabolism [7] was “metabolite_detected”.
In the case of `CC1(C)O[C@@H]2C[C@H]3[C@@H]4CCC5=CC(=O)C=C[C@]5(C)[C@@]4(F)[C@@H](O)C[C@]3(C)[C@]2(C(=O)C(=O)O)O1`, the Retention_time [9] is reported as 23.7 min and the Drug metabolism [5] is reported as “metabolite_detected”.
`CC1(C)O[C@@H]2C[C@H]3[C@@H]4CCC5=CC(=O)C=C[C@]5(C)[C@@]4(F)[C@@H](O)C[C@]3(C)[C@]2(C(=O)O)O1` was tested, and the Retention_time [10] was 18.9 min and the Drug metabolism [5] was “metabolite_detected”.
With `CC1(C)O[C@@H]2C[C@H]3[C@@H]4C=CC5=CC(=O)C=C[C@]5(C)[C@@]4(F)[C@@H](O)C[C@]3(C)[C@]2(C(=O)CO)O1` the Retention_time [11] was 19.1 min and the Drug metabolism [5] was “metabolite_detected”.
`CCC(=O)O[C@]1(C(=O)O)[C@H](C)C[C@H]2[C@@H]3C[C@H](F)C4=CC(=O)C=C[C@]4(C)[C@@]3(F)[C@@H](O)C[C@@]21C` was tested, and the Retention_time [12] was 19.7 min and the Drug metabolism [13] was “metabolite_detected”.
`C[C@]12C=CC(=O)C=C1CC[C@@H]1[C@@H]2[C@@H](O)C[C@@]2(C)[C@H]1C[C@@H](O)[C@]2(O)C(=O)CO` was tested, and the Drug metabolism [1] was “metabolite_detected”, the Drug metabolism [2] was “metabolite_detected” and the Drug metabolism [3] was “metabolite_detected”.
For `CC1(C)O[C@@H]2C[C@H]3[C@@H]4C[C@@H](O)C5=CC(=O)C=C[C@]5(C)[C@@]4(F)[C@@H](O)C[C@]3(C)[C@]2(C(=O)CO)O1`, the Retention_time [14] was 14.9 min and the Drug metabolism [5] was “metabolite_detected”.
With `CCCC1O[C@@H]2C[C@H]3[C@@H]4C=CC5=CC(=O)C=C[C@]5(C)[C@H]4[C@@H](O)C[C@]3(C)[C@]2(C(=O)CO)O1` (stereo not given in full) the Drug metabolism [1] was “metabolite_detected”, the Drug metabolism [2] was “metabolite_detected” and the Drug metabolism [3] was “metabolite_detected”.
`CCCC1O[C@@H]2C[C@H]3[C@@H]4C[C@@H](O)C5=CC(=O)C=C[C@]5(C)[C@H]4[C@@H](O)C[C@]3(C)[C@]2(C(=O)CO)O1` (stereo not given in full) was tested, and the Drug metabolism [1] was “metabolite_detected”, the Drug metabolism [2] was “metabolite_detected” and the Drug metabolism [3] was “metabolite_detected”.
In the case of `CCCC1O[C@@H]2C[C@H]3[C@@H]4CCC5=CC(=O)C=C[C@]5(C)[C@H]4[C@@H](O)C[C@]3(C)[C@]2(C(=O)CO)O1` (stereo not given in full) [BUDESONIDE], the Drug metabolism [15] is reported as “metabolite_detected”, the half-life at 1 µM [16] is reported as 11 min and the half-life at 1 µM [17] is reported as 40 min. The half-life at 1 µM [18] was 71 min, the Drug metabolism [19] was “metabolite_detected” and the Drug metabolism [20] was “metabolite_not_detected”. For the same compound, the Drug metabolism [21] was “metabolite_detected” and the Drug metabolism [22] was “metabolite_detected”.
`CC1(C)O[C@@H]2C[C@H]3[C@@H]4C[C@H](F)C5=CC(=O)C=C[C@]5(C)[C@H]4[C@@H](O)C[C@]3(C)[C@]2(C(=O)CO)O1` [FLUNISOLIDE] was tested, and the half-life at 1 µM [16] was 16 min and the Retention_time [23] was 15.8 min.
With `CCC(=O)O[C@]1(C(=O)SCF)[C@H](C)C[C@H]2[C@@H]3C[C@H](F)C4=CC(=O)C=C[C@]4(C)[C@@]3(F)[C@@H](O)C[C@@]21C` [FLUTICASONE PROPIONATE] the half-life at 1 µM [16] was 0.86 min, the half-life at 1 µM [17] was 16 min and the half-life at 1 µM [18] was 58 min.
With `CC1(C)O[C@@H]2C[C@H]3[C@@H]4CCC5=CC(=O)C=C[C@]5(C)[C@@]4(F)[C@@H](O)C[C@]3(C)[C@]2(C(=O)CO)O1` [TRIAMCINOLONE ACETONIDE] the half-life at 1 µM [16] was 12 min, the half-life at 1 µM [17] was 130 min and the half-life at 1 µM [18] was 213 min.

— ChEMBL document CHEMBL3525921, “Metabolic pathways of inhaled glucocorticoids by the CYP3A enzymes” (Drug Metab Dispos, 2013)
